ChEMBL document CHEMBL5252538, “β-Lactam analogues of combretastatin A-4 prevent metabolic inactivation by glucuronidation in chemoresistant HT-29 colon cancer cells” (Eur J Med Chem, 2017)
Active and inactive are the calls of the source. No cut-off for these calls is given here.

Key:
HT-29 [1] = assay: Induction of cell cycle arrest in human HT-29 cells assessed as accumulation of cells at G0/G1 phase at 1 uM incubated for 24 hrs in presence of 2,3-bis(amino((2aminophenyl)thio)methylene)succinonitrile by RAase A/PI staining based flow cytometry analysis (reference value: 57%); format: functional
Tubulin (Homo sapiens) [2] = biological target: T1, Tubulin (Homo sapiens) (UniProt P68371+Q9H4B7+P0DPH7+P68366+Q13509+Q71U36+P04350+Q3ZCM7+P07437+P68363+Q9BQE3+Q6PEY2+Q13885+Q9BVA1+Q9BUF5); assay: Induction of microtubule disruption in human HT-29 cells assessed as effect on microtubule organization at 1 uM incubated for 16 hrs by immunofluorescence based confocal microscopic analysis; format: cell-based
HT-29 [3] = assay: Antiproliferative activity against combretastatin A-4 resistant human HT-29 cells assessed as inhibition of cell growth incubated for 72 hrs by SRB assay; format: functional, cell-based; conditions: HT-29, 72 h
Method in brief: (§1)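 HT-29 (DMEM Glutamax, 10% FBS) seeded at 1 × 10⁴ cells/well, treated after 24 h with vehicle (1% ethanol v/v) or serial dilutions (eight concentrations) for 72 h; viability measured by sulforhodamine B protocol. Percent viability relative to vehicle control, IC50 from dose–response curves; mean of three experiments in triplicate.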

HT-29 [4] = assay: Induction of cell cycle arrest in human HT-29 cells assessed as accumulation of cells in G2/M phase at 1 uM incubated for 24 to 72 hrs by RNase/PI staining based flow cytometry analysis; format: functional; conditions: time 24-72 hrs
HT-29 [5] = assay: Induction of cell cycle arrest in human HT-29 cells assessed as accumulation of cells at G0/G1 phase at 1 uM incubated for 24 hrs by RAase A/PI staining based flow cytometry analysis (reference value: 57%); format: functional
HL-60 [6] = assay: Antiproliferative activity against […] human HL-60 cells assessed as inhibition of cell growth incubated for 72 hrs by alamar blue assay; format: functional, cell-based; conditions: HL-60, 72 h
Method in brief: (§2)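 Cells seeded 24 h before treatment (HL-60 4 × 10⁴, MCF-7 5 × 10³ per well), then given medium, vehicle (1% ethanol v/v) or serial dilutions (eight concentrations) for 72 h. Alamar Blue (10% v/v) added for 3–5 h at 37 °C in the dark, fluorescence read at ex 530/em 590 nm. Viability expressed relative to vehicle (100%), IC50 from dose–response curves; three experiments in triplicate.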

HT-29 [7] = assay: Induction of cell cycle arrest in human HT-29 cells assessed as accumulation of cells at G2/M phase at 1 uM incubated for 24 hrs by RAase A/PI staining based flow cytometry analysis (reference value: 16%); format: functional
HT-29 [8] = assay: Induction of cell cycle arrest in human HT-29 cells assessed as accumulation of cells in sub-G1 phase at 1 uM incubated for 72 hrs by RNase/PI staining based flow cytometry analysis (reference value: 6%); format: functional
HT-29 [9] = assay: Induction of cell cycle arrest in human HT-29 cells assessed as accumulation of cells at G2/M phase at 1 uM incubated for 24 hrs in presence of 2,3-bis(amino((2-aminophenyl)thio)methylene)succinonitrile by RAase A/PI staining based flow cytometry analysis (reference value: 16%); format: functional
MCF7 [10] = assay: Antiproliferative activity against […] human MCF7 cells assessed as inhibition of cell growth incubated for 72 hrs by alamar blue assay; format: functional, cell-based; conditions: MCF7, 72 h; method in brief: as §2
Tubulin (Homo sapiens) [11] = biological target: T1, Tubulin (Homo sapiens); assay: Induction of microtubule disruption in human HT-29 cells assessed as appearance of multiple micronucleus incubated for 16 hrs by immunofluorescence based confocal microscopic analysis; format: cell-based
Method in brief: (§3)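 Fixed in 4% paraformaldehyde, permeabilised in 0.5% Triton X-100, blocked in 5% BSA, stained with anti-α-tubulin-FITC (DM1A, 1:100, 2 h) and Alexa Fluor 488, DAPI counterstain; confocal imaging, three occasions.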

HT-29 [12] = assay: Induction of cell cycle arrest in human HT-29 cells assessed as reduction in cells in S phase at 0.5 uM incubated for 72 hrs by RNase/PI staining based flow cytometry analysis; format: functional
Method in brief: (§4)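 HT-29 treated with vehicle (0.1% ethanol v/v) or compound at 0.5 µM for 24, 48 and 72 h. Adherent plus detached cells collected, fixed overnight in ice-cold 70% ethanol at −20 °C, stained with PI (50 µg/mL) plus RNase A (50 µg/mL) 30 min at 37 °C. 10,000 cells analysed by flow cytometry at 488 nm; sub-G1, G0/G1, G2/M gated on DNA content; mean of three experiments.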

Tubulin (Homo sapiens) [13] = biological target: T1, Tubulin (Homo sapiens); assay: Induction of microtubule disruption in human HT-29 cells assessed as complete loss of microtubule structure incubated for 16 hrs by immunofluorescence based confocal microscopic analysis; format: cell-based; method in brief: as §3
HT-29 [14] = assay: Induction of cell cycle arrest in human HT-29 cells assessed as accumulation of cells at G2/M phase at 0.5 uM incubated for 72 hrs by RNase/PI staining based flow cytometry analysis relative to control; format: functional; method in brief: as §4
HT-29 [15] = assay: Induction of cell cycle arrest in human HT-29 cells assessed as reduction in cells in G0 phase at 0.5 uM incubated for 72 hrs by RNase/PI staining based flow cytometry analysis; format: functional; method in brief: as §4
HT-29 [16] = assay: Induction of cell cycle arrest in human HT-29 cells assessed as accumulation of cells in sub-G1 phase at 0.5 uM incubated for 72 hrs by RNase/PI staining based flow cytometry analysis (reference value: 6%); format: functional; method in brief: as §4
Tubulin (Homo sapiens) [17] = biological target: T1, Tubulin (Homo sapiens); assay: Induction of microtubule disruption in human HT-29 cells assessed as complete loss of microtubule structure at 0.5 uM incubated for 16 hrs by immunofluorescence based confocal microscopic analysis; format: cell-based; method in brief: as §3
Tubulin (Homo sapiens) [18] = biological target: T1, Tubulin (Homo sapiens); assay: Induction of microtubule disruption in human HT-29 cells assessed as appearance of multiple micronucleus at 0.5 uM incubated for 16 hrs by immunofluorescence based confocal microscopic analysis; format: cell-based; method in brief: as §3
[19] = tested on: Panel NCI-60 (60 carcinoma cell lines); assay: Antiproliferative activity against human panel NCI-60 (60 carcinoma cell lines) incubated for 72 hrs by SRB assay; format: functional; conditions: read-out: LC50 (the source's name)
HT-29 [20] = assay: Induction of apoptosis in human HT-29 cells assessed as decrease in Mcl-1 protein expression at 0.1 to 1 uM incubated for 48 hrs by Western blot analysis; format: functional, cell-based; conditions: dose 0.1-1 µM
Method in brief: (§5)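 HT-29 seeded at 1 × 10⁵ cells per T25 flask; left untreated, given vehicle (0.1% EtOH v/v) or compound at 0.1 or 1 µM for 48 h. Whole-cell lysates in RIPA with protease/phosphatase inhibitors, equal protein (BCA) on 12% SDS-PAGE, PVDF; probed for Mcl-1, PARP, Bax (1:1000), HRP secondary, ECL detection, GAPDH loading control; three independent occasions.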

MCF7 [21] = assay: Induction of cell cycle arrest in human MCF7 cells assessed as accumulation of cells at sub-G1 phase at 0.5 uM incubated for 72 hrs by RNase/PI staining based flow cytometry analysis (reference value: 4%); format: functional
Tubulin (Homo sapiens) [22] = biological target: T1, Tubulin (Homo sapiens); assay: Induction of microtubule disruption in human MCF7 cells assessed as depolymerization of microtubules at 0.5 uM incubated for 16 hrs by immunofluorescence based confocal microscopic analysis; format: cell-based
Method in brief: (§6)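 MCF-7 seeded at 1 × 10⁵ cells/mL on chamber slides, treated 16 h with vehicle (1% ethanol v/v), CA-4 (0.1 µM) or compounds (0.5 µM). Paraformaldehyde fixation (4%, 20 min), Triton X-100 permeabilisation, BSA block, anti-α-tubulin-FITC (DM1A) plus Alexa Fluor 488, DAPI mounting; confocal imaging with identical settings per experiment; three independent occasions.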

HT-29 [23] = assay: Antiproliferative activity against human HT-29 cells assessed as inhibition of cell growth incubated for 72 hrs by SRB assay; format: functional; method in brief: as §1
MCF7 [24] = assay: Induction of cell cycle arrest in human MCF7 cells assessed as accumulation of cells at G2/M phase at 0.5 uM incubated for 24 hrs by RNase/PI staining based flow cytometry analysis (reference value: 24%); format: functional
[25] = biological target: T2, Tubulin beta (Homo sapiens) (UniProt P68371+Q9H4B7+Q13509+P04350+Q3ZCM7+P07437+Q13885+Q9BVA1+Q9BUF5+A6NNZ2); assay: Binding affinity to colchicine binding site of beta-tubulin in human MCF7 cells assessed as inhibition of beta-tubulin-EBI adduct formation at 10 uM pretreated for 2 hrs followed by EBI addition and measured after 1.5 hrs by Western blot analysis; format: cell-based; conditions: time 3.5 hrs
Method in brief: (§7)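 Cells seeded at 5 × 10⁴/well, grown overnight, treated with vehicle (0.1% ethanol v/v) or compound (10 µM) for 2 h, then EBI (100 µM) added for 1.5 h. Cells washed with ice-cold PBS, lysed in Laemmli buffer, run on SDS-PAGE, blotted and probed for β-tubulin to detect the faster-migrating β-tubulin–EBI adduct; GAPDH reprobe for loading; three independent experiments.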

[26] = Stability in phosphate buffer at pH 9 assessed as half life at 30 ug/ml measured for 24 hrs by analytical HPLC analysis; format: physicochemical; conditions: dose 30 µg/ml
HT-29 [27] = assay: Induction of apoptosis in human HT-29 cells assessed as increase in PARP cleavage at 0.1 uM incubated for 48 hrs by Western blot analysis; format: functional, cell-based; method in brief: as §5
Tubulin (Bos taurus) = Tubulin (Bos taurus) (UniProt Q6B856+Q862L2+Q862F3); assay: Inhibition of bovine tubulin polymerisation assessed as fold reduction in Vmax at 10 uM measured every 30 secs for 30 mins by spectrophotometric method relative to control; format: protein assay
[28] = tested on: Panel NCI-60 (60 carcinoma cell lines); assay: Antiproliferative activity against human panel NCI-60 (60 carcinoma cell lines) assessed as inhibition of cell growth at 10 uM incubated for 72 hrs by SRB assay; format: functional, cell-based
HL-60 [29] = assay: Antiproliferative activity against human HL-60 cells assessed as inhibition of cell growth incubated for 72 hrs by SRB assay; format: functional
[30] = Stability in phosphate buffer at pH 4 assessed as half life at 30 ug/ml measured for 24 hrs by analytical HPLC analysis; format: physicochemical; conditions: dose 30 µg/ml
Tubulin (Homo sapiens) [31] = biological target: T1, Tubulin (Homo sapiens); assay: Induction of microtubule disruption in human MCF7 cells assessed as shrunken spindle shaped microtubule formation at 0.5 uM incubated for 16 hrs by immunofluorescence based confocal microscopic analysis; format: cell-based; method in brief: as §6
[32] = Stability in phosphate buffer at pH 7.4 assessed as half life at 30 ug/ml measured for 24 hrs by analytical HPLC analysis; format: physicochemical; conditions: dose 30 µg/ml
MCF7 [33] = assay: Antiproliferative activity against human MCF7 cells assessed as inhibition of cell growth incubated for 72 hrs by SRB assay; format: functional
Tubulin (Homo sapiens) [34] = biological target: T1, Tubulin (Homo sapiens); assay: Induction of microtubule disruption in human MCF7 cells assessed as inhibition of microtubule formation at 0.5 uM incubated for 16 hrs by immunofluorescence based confocal microscopic analysis; format: cell-based; method in brief: as §6
HT-29 [35] = assay: Induction of apoptosis in human HT-29 cells assessed as upregulation of Bax protein expression at 0.1 to 1 uM incubated for 48 hrs by Western blot analysis; format: functional, cell-based; conditions: dose 0.1-1 µM; method in brief: as §5
[36] = biological target: T2, Tubulin beta (Homo sapiens); assay: Binding affinity to colchicine binding site of beta-tubulin in human HT-29 cells assessed as inhibition of beta-tubulin-EBI adduct formation at 10 uM pretreated for 2 hrs followed by EBI addition and measured after 1.5 hrs by Western blot analysis; format: cell-based; conditions: time 3.5 hrs; method in brief: as §7

Compound	IC50 (HT-29 [3]) [nM]	IC50 (HL-60 [6]) [nM]	IC50 (MCF7 [10]) [nM]	Activity (HT-29 [12])	Activity (HT-29 [14]) [%]	Activity (HT-29 [15])	Activity (HT-29 [16]) [%]	CC50 [19] [nM]	Activity (HT-29 [20])	Activity (MCF7 [21]) [%]	Activity (Tubulin (Homo sapiens) [22])	GI50 (HT-29 [23]) [nM]	Activity (MCF7 [24]) [%]	half-life at 30 ug/ml [26] [h]	Activity (HT-29 [27])	fold change (FC) (Tubulin (Bos taurus))	inhibition [28]	GI50 (HL-60 [29]) [nM]	half-life at 30 ug/ml [30] [h]	Activity (Tubulin (Homo sapiens) [31])	other results
COc1ccc(C2C(c3ccccc3)C(=O)N2c2cc(OC)c(OC)c(OC)c2)cc1O (mixture of isomers)	430	2	4	–	–	–	–	–	–	–	–	–	–	–	–	–	–	–	–	–	Activity (HT-29 [1]): 26%; Activity (Tubulin (Homo sapiens) [2]): inactive; Activity (HT-29 [4]): inactive; Activity (HT-29 [5]): 60%; Activity (HT-29 [7]): 16%; Activity (HT-29 [8]): 5%; Activity (HT-29 [9]): 58%
COc1ccc(C2C(c3ccccc3)C(=O)N2c2cc(OC)c(OC)c(OC)c2)cc1 (mixture of isomers)	22	24	15	Active	50	Active	19	–	–	–	–	–	–	–	–	–	–	–	–	–	Activity (Tubulin (Homo sapiens) [11]): Active; Activity (Tubulin (Homo sapiens) [13]): Active
COc1cc(N2C(=O)C(O)C2c2ccc(SC)cc2)cc(OC)c1OC (racemic)	15	15	5	Active	68	Active	15	> 100000	Active	12	Active	< 10	70	16	Active	3.5	Active	< 10	16	Active	Activity (Tubulin (Homo sapiens) [17]): Active; Activity (Tubulin (Homo sapiens) [18]): Active; inhibition [25]: Active; half-life at 30 ug/ml [32]: > 24 h; GI50 (MCF7 [33]): < 10 nM; Activity (Tubulin (Homo sapiens) [34]): Active; Activity (HT-29 [35]): Active; inhibition [36]: Active
COc1cc(N2C(=O)C(c3ccccc3)C2c2ccc(SC)cc2)cc(OC)c1OC (racemic)	56	59	65	–	–	–	–	> 100000	Active	11	Active	32	65	8	Active	3.4	Active	23	10	Active	half-life at 30 ug/ml [32]: 15 h; GI50 (MCF7 [33]): 35 nM; Activity (Tubulin (Homo sapiens) [34]): Active; Activity (HT-29 [35]): Active
